# Calls of active or inactive are those of the source. No cut-off for these calls is given here.
# Tests used:
# [1] = molecular target: T1, Androgen receptor (Mus musculus) (UniProt P19091); assay: Activation of androgen receptor in androgen-sensitive (AR+) mouse Shionogi cells assessed as stimulation of cell proliferation after 10 days at 1 uM relative to control
# T1 sequence (whole entry): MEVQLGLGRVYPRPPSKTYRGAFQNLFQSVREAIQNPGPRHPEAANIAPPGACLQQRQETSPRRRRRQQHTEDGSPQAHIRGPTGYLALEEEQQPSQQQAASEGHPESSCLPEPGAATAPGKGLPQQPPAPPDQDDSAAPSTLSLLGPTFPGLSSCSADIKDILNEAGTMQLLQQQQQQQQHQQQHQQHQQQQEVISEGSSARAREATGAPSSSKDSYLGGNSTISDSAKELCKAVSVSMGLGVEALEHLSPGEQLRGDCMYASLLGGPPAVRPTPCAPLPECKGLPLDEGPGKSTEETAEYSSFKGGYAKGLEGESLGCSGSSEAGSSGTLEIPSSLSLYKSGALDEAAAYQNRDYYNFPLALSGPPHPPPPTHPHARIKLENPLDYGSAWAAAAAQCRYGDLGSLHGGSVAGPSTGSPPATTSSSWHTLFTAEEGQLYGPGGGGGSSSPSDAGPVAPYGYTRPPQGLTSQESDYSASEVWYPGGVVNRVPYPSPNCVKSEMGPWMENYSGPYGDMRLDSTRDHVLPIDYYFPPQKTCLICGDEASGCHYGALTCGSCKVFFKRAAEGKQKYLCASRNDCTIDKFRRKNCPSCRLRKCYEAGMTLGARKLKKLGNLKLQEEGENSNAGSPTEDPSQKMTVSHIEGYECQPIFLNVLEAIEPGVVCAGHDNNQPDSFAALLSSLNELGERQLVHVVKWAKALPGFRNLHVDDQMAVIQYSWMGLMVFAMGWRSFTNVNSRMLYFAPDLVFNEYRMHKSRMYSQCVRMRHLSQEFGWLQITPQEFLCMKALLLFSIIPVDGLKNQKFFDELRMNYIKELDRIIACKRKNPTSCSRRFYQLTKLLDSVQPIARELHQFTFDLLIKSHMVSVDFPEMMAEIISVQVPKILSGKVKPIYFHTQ
# Method in brief: (§1)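 Androgen-sensitive (AR+) Shionogi cells. Inhibitors and reference compounds were each tested at 0.1 and 1.0 µM. Androgenicity is reported as % cell proliferation versus control, with basal proliferation set to 100%. DHT (0.1 µM) served as androgen reference and hydroxyflutamide as antiandrogen. Data are mean ± SEM of one experiment in triplicate.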
# [2] = molecular target: T2, 17-beta-hydroxysteroid dehydrogenase type 3 (Homo sapiens) (UniProt P37058); assay: Inhibition of 17Beta-HSD3 expressed in homogenized HEK293 cells assessed as transformation of [14C]-4-androstene-3,17-dione into [14C]-testosterone in presence of NADPH at 0.01 uM; format: cell-based
# T2 sequence (whole entry): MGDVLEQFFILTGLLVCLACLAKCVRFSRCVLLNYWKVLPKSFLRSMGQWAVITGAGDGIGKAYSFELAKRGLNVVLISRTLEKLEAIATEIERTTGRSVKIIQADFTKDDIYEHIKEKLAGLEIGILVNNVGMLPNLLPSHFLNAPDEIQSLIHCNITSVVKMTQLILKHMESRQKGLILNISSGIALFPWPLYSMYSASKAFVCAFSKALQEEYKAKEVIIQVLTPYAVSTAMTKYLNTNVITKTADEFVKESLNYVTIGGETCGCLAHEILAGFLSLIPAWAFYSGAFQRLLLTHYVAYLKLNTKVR
# Method in brief: (§2)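 HEK-293 cells overexpressing 17β-HSD3 were briefly homogenized. The enzyme assay measured conversion of 50 nM [4-14C]-4-androstene-3,17-dione to [14C]-testosterone with NADPH in excess (5 mM). Inhibitor was dissolved in ethanol, and the ethanol-only control was used to derive % inhibition at each concentration. Error 10%.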
# [3] = molecular target: T2, 17-beta-hydroxysteroid dehydrogenase type 3 (Homo sapiens); assay: Inhibition of 17Beta-HSD3 expressed in homogenized HEK293 cells assessed as transformation of [14C]-4-androstene-3,17-dione into [14C]-testosterone in presence of NADPH at 0.1 uM; format: cell-based; method in brief: as §2
# [4] = molecular target: T2, 17-beta-hydroxysteroid dehydrogenase type 3 (Homo sapiens); assay: Inhibition of 17Beta-HSD3 expressed in homogenized HEK293 cells assessed as transformation of [14C]-4-androstene-3,17-dione into [14C]-testosterone in presence of NADPH at 1 uM; format: cell-based; method in brief: as §2
# [5] = molecular target: T2, 17-beta-hydroxysteroid dehydrogenase type 3 (Homo sapiens); assay: Inhibition of 17Beta-HSD3 expressed in intact HEK293 cells assessed as transformation of [14C]-4-androstene-3,17-dione into [14C]-testosterone in presence of NADPH at 0.1 uM after 1 hr incubation; format: cell-based
# Method in brief: (§3)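 HEK-293 cells were grown in MEM with 10% FBS at 37 °C under 5% CO2, seeded at 200,000 cells/well, and transfected with 2 µg/well of a 17β-HSD3 expression plasmid. Intact cells then got 50 nM [4-14C]-4-androstene-3,17-dione plus inhibitor in ethanol (0.5% v/v) for 1 h. Radiolabelled steroids were extracted from the medium and quantified. Triplicate; % transformation was used to derive IC50.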
# [6] = molecular target: T3, 17-beta-hydroxysteroid dehydrogenase type 3 (Homo sapiens, UniProt P37058); assay: Inhibition of 17Beta-HSD3 expressed in intact HEK293 cells assessed as transformation of [14C]-4-androstene-3,17-dione into [14C]-testosterone in presence of NADPH after 1 hr incubation; format: cell-based; method in brief: as §3
# T3 sequence (P37058 whole entry): T2 sequence (whole entry)
# [7] = molecular target: T1, Androgen receptor (Mus musculus); assay: Activation of androgen receptor in androgen-sensitive (AR+) mouse Shionogi cells assessed as stimulation of cell proliferation after 10 days relative to control; method in brief: as §1
# [8] = molecular target: T2, 17-beta-hydroxysteroid dehydrogenase type 3 (Homo sapiens); assay: Inhibition of 17Beta-HSD3 expressed in intact HEK293 cells assessed as transformation of [14C]-4-androstene-3,17-dione into [14C]-testosterone in presence of NADPH at 1 uM after 1 hr incubation; format: cell-based; method in brief: as §3
smiles,measurement,setting,value
C[C@]12CC[C@](O)(Cc3ccccc3)C[C@@H]1CC[C@@H]1[C@@H]2CC[C@]2(C)C(=O)CC[C@@H]12,Activity,[1],396%
C[C@]12CC[C@@]3(C[C@@H]1CC[C@@H]1[C@@H]2CC[C@]2(C)C(=O)CC[C@@H]12)CN(Cc1ccccc1)C(=O)O3,inhibition,[2],21%
same,inhibition,[3],86%
same,inhibition,[4],93%
same,inhibition,[5],44%
same,Activity,[1],inactive
C[C@@H]1CN(S(=O)(=O)c2ccccc2C(F)(F)F)[C@@H](C)CN1C[C@@]1(O)CC[C@@]2(C)[C@@H](CC[C@@H]3[C@@H]2CC[C@]2(C)C(=O)CC[C@@H]32)C1,inhibition,[2],55%
same,inhibition,[3],92%
same,inhibition,[5],84%
same,Activity,[1],inactive
same,IC50,[6],6 nM
CC(C)(O)C(=O)Nc1ccc([N+](=O)[O-])c(C(F)(F)F)c1,Activity,[7],inactive
C[C@]12CC[C@@]3(C[C@@H]1CC[C@@H]1[C@@H]2CC[C@]2(C)C(=O)CC[C@@H]12)CN(CCC(CN1CCOCC1)OC(=O)C1CCCCC1)C(=O)O3 (stereo not given in full),Activity,[7],inactive
same,IC50,[6],51 nM
CCN(Cc1ccccc1)C[C@@]1(O)CC[C@@]2(C)[C@@H](CC[C@@H]3[C@@H]2CC[C@]2(C)C(=O)CC[C@@H]32)C1,inhibition,[2],42%
same,inhibition,[3],85%
same,inhibition,[4],90%
same,inhibition,[5],86%
same,inhibition,[8],94%
same,Activity,[1],314%
